# An excerpt weighted towards active compounds, which were near 2.5% of everything screened.
# FGF22 binding: FGF22 (human) thermal shift binding; recombinant FGF22 thermal shift, SYPRO orange fluorescence; percent of sucrose octasulfate shift, DMSO zero; activity (Tm shift, normalised), % at 9.99 µM; 340,000 tested, 1.5% active; Q9HCT0; AID 651658;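 active = mean Tm shift, scaled 0 neutral to 100 positive control, at about 1.3% or above, every replicate too, limit read from the data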
# Target sequence (Q9HCT0 whole entry, looked up): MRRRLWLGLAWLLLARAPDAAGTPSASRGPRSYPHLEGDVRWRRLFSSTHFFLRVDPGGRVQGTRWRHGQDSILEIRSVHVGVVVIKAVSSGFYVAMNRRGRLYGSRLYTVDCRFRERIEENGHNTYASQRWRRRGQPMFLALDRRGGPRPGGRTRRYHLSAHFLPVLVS
# SIRT5 inh: sirtuin-5 (human) deacylase inhibition. Q9NXA8. Purified SirT5, succinyl-peptide AMC, trypsin-coupled fluorescence. inhibition, % at 15 µM. 330,000 tested, 1.1% active. AID 652115; in the data active = inhibition above about 15%
# Target sequence (Q9NXA8 whole entry, looked up): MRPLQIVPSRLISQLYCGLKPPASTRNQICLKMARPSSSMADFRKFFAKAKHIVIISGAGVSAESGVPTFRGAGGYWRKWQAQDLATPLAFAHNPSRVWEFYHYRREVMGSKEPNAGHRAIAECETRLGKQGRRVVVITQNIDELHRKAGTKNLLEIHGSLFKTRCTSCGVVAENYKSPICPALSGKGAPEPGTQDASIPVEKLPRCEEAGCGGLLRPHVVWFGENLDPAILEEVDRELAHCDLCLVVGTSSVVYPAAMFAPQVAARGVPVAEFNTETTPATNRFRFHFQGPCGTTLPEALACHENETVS
# S100A4 MyoIIA: inhibitors of human S100A4 binding to myosin IIA peptide; P26447; S100A4/TAMRA-MyoIIA peptide fluorescence polarization; inhibition, % at 10.7 µM; 360,000 tested, 0.14% active; AID 652163;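 active = mean inhibition of at least 70% across replicates, with every replicate also reaching that level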
# Target sequence (P26447 whole entry, looked up): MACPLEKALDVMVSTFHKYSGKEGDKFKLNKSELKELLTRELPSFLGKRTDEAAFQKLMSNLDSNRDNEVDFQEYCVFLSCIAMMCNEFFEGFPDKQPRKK
#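 Compound dosing: one dose per compound; test system: human S100A4 monomer with TAMRA-labelled myosin IIA peptide; probe or stimulus: TAMRA-labelled myosin IIA heavy-chain peptide probe, 5 nM; medium: HEPES buffer with Ca2+, pH 7.2; schedule: 5 min incubation before reading; benchmarks: neutral control DMSO, positive control TFP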
# miR122 inh: inhibitors of miR-122 in Huh7 cells. Huh7 miR-122 Renilla luciferase sensor, 48 h; neutral wells = 0, positive control = 100. activation (reporter increase), % at 12.5 µM. 340,000 tested, 0.3% active. AID 602342;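 active = mean replicate activation score at least 90 and every replicate individually at or above 90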;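 also: higher luciferase means less miR-122 activity so hits act as miR-122 inhibitors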
# E-sel inducer: E-selectin induction on HUVECs; HUVEC E-selectin immunofluorescence imaging; normalized: neutral wells 0, TNF-alpha wells 100; activation, % at 7.58 µM; 260,000 tested, 0.37% active; AID 686992;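 active = mean E-selectin-positive cell signal at least 10% of the positive control, reached in at least 60% of replicates, without over 20% cell loss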
#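 Test system: HUVEC | Signal: Immunofluorescence imaging | Read-out: Percent E-selectin-positive cells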
# The depositor's hits bear a star; · = not tested or not shown; [ ] = dose if it differs, or a comment.
SMILES,FGF22 binding,SIRT5 inh,S100A4 MyoIIA,miR122 inh,E-sel inducer
CN[C@H]1CCc2cc(OC)c(OC)c(OC)c2-c2ccc(N(C)CC(OC)OC)c(=O)cc21,0,1,1,130*,·
O=C(O)c1ccc(/C=C2/SC(=S)N(Cc3ccccc3)C2=O)cc1,0,-1,-3,3,0
O=C(C[C@@H]1CC[C@@H]2[C@H](COC[C@H](O)CN2C(=O)C2CCCC2)O1)NCc1ccncc1,0,2,-7,48[16.7 µM],0
Cc1cc(C)c2nc(C)cc(N/N=C/c3ccc(O)cc3)c2c1,0,3,6,·,·
CN(C(=O)COc1ncnc2sccc12)c1ccccc1,43*,1,2,-5,0
COc1ccccc1/C=C/C(=O)OCCCN(C)C,44*,-5,-1,·,·
COc1cc(/C=C/C(=O)OCC(=O)Nc2cc(S(=O)(=O)N3CCOCC3)ccc2Cl)cc(OC)c1OC,1,1,4,3,0
C[C@@H]1CN([C@H](C)CO)C(=O)Cc2cc(N(C)C)ccc2O[C@@H]1CN(C)S(=O)(=O)c1ccccc1,-1,-4,-1,0[16.7 µM],·
CCCSc1ccc([C@@H]2[C@H]3C(=O)N(CC)C(=O)[C@H]3[C@]3(C(=O)OC)CCCN23)cc1,0,36*,-15,3,0
C#CC1(NC(=O)NC(C)(C)C)CCCCC1,0,-7,2,·,1
Cc1ccc2c(C)c(C(=O)Nc3ccc(S(N)(=O)=O)cc3)oc2c1C,0,-4,-2,-10,7
COc1cccc(NC(=O)N(C)C[C@H]2Oc3cc(-c4ccccc4OC)ccc3S(=O)(=O)N([C@H](C)CO)C[C@H]2C)c1,1,3,2,12[16.7 µM],0
COc1ccc(S(=O)(=O)N(C)C[C@@H]2OCCCC[C@@H](C)Oc3ccc(NS(C)(=O)=O)cc3C(=O)N([C@@H](C)CO)C[C@@H]2C)cc1,0,-7,-1,6[16.7 µM],0
CC(NC(=O)COC(=O)c1ccccc1O)c1ccccc1 (stereo not given),0,-3,-2,-6,3
C[C@@H]1CN([C@H](C)CO)C(=O)c2cc(NC(=O)c3ccncc3)ccc2O[C@@H]1CN(C)C,0,-2,3,4[16.7 µM],·
COc1cccc(NC(=O)N(C)C[C@@H]2Oc3cc(C#Cc4ccccc4)ccc3S(=O)(=O)N([C@@H](C)CO)C[C@@H]2C)c1,1.4*,·,·,-4[16.7 µM],2
CCN(CC)S(=O)(=O)c1ccc(N2CCOCC2)c(NC(=O)CSCc2c(C)noc2C)c1,0,0,-4,·,·
CCNC(=O)NC(=O)CSc1ccc2ccccc2c1,43*,-1,1,2,·
CCC(=O)NC[C@H]1[C@H](c2ccccc2)[C@@H](CO)N1C(=O)C1CCC1,-1,7,1,58[16.7 µM],0
C[C@@H]1CN([C@@H](C)CO)C(=O)Cc2cc(NC(=O)c3ccncc3)ccc2O[C@H]1CN(C)Cc1ccc(Oc2ccccc2)cc1,0,12,-4,-30[16.7 µM],313*
Cc1ccccc1S(=O)(=O)N1CC[C@@H]2[C@H]1c1cc(-c3cccc(F)c3)ccc1N(C)[C@H]2CO,0,·,·,6[16.7 µM],0
O=C1NC(=S)S/C1=C/c1ccc(OC(=O)c2ccco2)cc1,0,81*,1,0,·
COc1ccc(S(=O)(=O)Nc2ccc3c(c2)C(=O)N([C@H](C)CO)C[C@H](C)[C@H](CN(C)S(=O)(=O)c2ccccc2)OCCCC[C@H](C)O3)cc1,0,17*,-2,·,0
COC(=O)c1c(CC[C@@H](CO)NC(=O)N[C@H](Cc2ccccc2)Cn2cc(-c3ccccn3)nn2)oc(C(C)=O)c1C(=O)OC,0,-11,-1,·,·
C[C@@H]1CN([C@H](C)CO)C(=O)c2cccc(N(C)C)c2O[C@@H]1CN(C)Cc1ccc(Cl)c(Cl)c1,0,·,1,4[16.7 µM],0
SMILES,FGF22 binding,SIRT5 inh,S100A4 MyoIIA,miR122 inh,E-sel inducer
CS(=O)(=O)N1N=C(c2ccc(Cl)cc2)CC1c1cccs1 (stereo not given),·,·,·,126*,·
O=C(NN1C(=O)/C(=C/C=C/c2ccco2)SC1=S)c1ccncc1,0,43*,-32,-6,·
Cc1cc2nc(C3CCN(C(=S)NCC(C)C)CC3)[nH]c2cc1C,1.9*,-1,3,·,·
COc1ccccc1CNC(=O)CSc1ccsc1[N+](=O)[O-],0,-3,-16,·,0
Cn1cc(CN2CCN(CCO)CC2)c(-c2ccc(Oc3ccccc3)cc2)n1,43*,-2,-12,·,1
O=C(Nc1ccc(S(=O)(=O)Nc2nccs2)cc1)c1cc(-c2ccccc2Cl)nc2ccccc12,·,·,·,104*,·
COc1cccc(NC(=O)N2CC(=O)N3[C@H](CO)[C@H](c4ccc(C#CCC5CCCC5)cc4)[C@@H]3C2)c1,0,24*,-5,·,0
O=C(CSc1nnc(-c2ccccc2O)n1-c1ccccc1)Nc1cccc(C(=O)O)c1,43*,-4,-6,-2,0
CCOCCCNC(=S)NCCCNc1nc2ccc(C)cc2cc1C#N,1,-2,4,·,0
Cn1c(-c2ccccn2)[n+](C)c2ccccc21,43*,-9,-3,-3,·
C[C@H]1CN([C@@H](C)CO)C(=O)Cc2cc(NC(=O)Nc3ccccc3)ccc2O[C@H]1CN(C)C,0,-5,-7,2[16.7 µM],42*
O=C(C[C@@H]1C[C@H]2c3cc(NC(=O)Nc4ccccc4)ccc3O[C@H]2[C@H](CO)O1)NCc1ccccc1,0,0,54,1[16.7 µM],1
C[C@H]1CN([C@@H](C)CO)C(=O)c2cc(NS(C)(=O)=O)ccc2O[C@@H]1CN(C)Cc1ccccc1,0,-4,13,-6[16.7 µM],0
O=C(C1CCOCC1)N1CC(=O)N2[C@@H](CO)[C@H](c3ccc(C#CC4CCCC4)cc3)[C@@H]2C1,·,2,-18,·,0
CN1CCN(NC(=S)Nc2ccc(Oc3ccccc3)cc2)CC1,0,6,-2,·,223*
O=C(/C=C/c1ccc2ccccc2n1)c1cc(Br)ccc1O,0,-2,13,·,·
Cc1nc(NC(=O)C2CC2)sc1C,0,22*,-4,0,·
COc1ccc(-c2cc(C(=O)Nc3ccccc3N3CCOCC3)c3ccccc3n2)cc1OC,2.3*,-5,0,-2,7
C[C@@H]1CN([C@@H](C)CO)S(=O)(=O)c2ccc(C#CC(C)(C)O)cc2O[C@H]1CN(C)C(=O)C1CC1,·,·,·,-4[16.7 µM],1
CCO[C@H]1OC(C(=O)N2CCCC2)=C[C@@H](c2ccc(C(F)(F)F)cc2)[C@@H]1CCCO,0,-6,1,·,·
O=C(O)c1cccc2cccc(-c3c4ccc(=O)c(O)c-4oc4c(O)c(O)ccc34)c12,0,37*,4,·,0
Cc1ccc(NC(=O)Nc2ccc(F)cc2)cc1Cl,43*,-3,-2,8,·
C[C@@H]1CN([C@@H](C)CO)C(=O)c2cccc(NC(=O)Nc3ccc(C(F)(F)F)cc3)c2O[C@@H]1CN(C)C(=O)NC1CCCCC1,0,4,4,9[16.7 µM],0
COc1ccc(NC(=O)N(C)C[C@H]2Oc3c(NS(=O)(=O)c4ccccc4)cccc3C(=O)N([C@@H](C)CO)C[C@H]2C)cc1,·,·,·,-1[16.7 µM],0
CC12CCC(CC1O)C2C(=O)O (stereo not given),43*,·,-2,·,2

# Bioassay records: PubChem BioAssay, Broad Institute
